Experimental findings from ChEMBL document CHEMBL2384980, “Development of cell-active non-peptidyl inhibitors of cysteine cathepsins” (Bioorg Med Chem, 2013) are described below.

Experiment [1] has as its target T1, Cathepsin B (Homo sapiens, UniProt P07858). The experiment in a line: Inhibition of human liver cathepsin B. The method in brief:
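Human liver cathepsin B (175 nM final) activated 10 min in 100 mM sodium phosphate pH 6.0 with 5 mM DTT, 1 mM Na2EDTA, then incubated with inhibitor (5% DMSO) at 30 °C under pseudo-first-order conditions. Aliquots diluted 17.5-fold into 3 mM Z-RR-pNA; initial rates read at 405 nm. Screening used 500 µM inhibitor with residual activity after 10 min.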

The target of experiment [2] is T1, Cathepsin B. The experiment in a line: Time dependent inhibition of human liver cathepsin B using Z-RR-para-nitroanilide as substrate at 500 uM. A digest of the protocol: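 Screening: human liver cathepsin B (175 nM) activated in 100 mM sodium phosphate pH 6.0, 5 mM DTT, 1 mM EDTA, incubated with 500 µM inhibitor (5% DMSO) at 30 °C for 10 min; aliquot diluted 17.5-fold into 3 mM Z-RR-pNA, residual activity from initial rates at 405 nm.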

Active and inactive are the calls of the source. The rule behind the calls is not given here.

Usually Ki stands for a dissociation constant, usually derived from enzyme kinetics or from competition with a known ligand. A high value points to lower affinity. What is called inhibition is the drop in the measured response relative to a control, in per cent.

For the compound `CC(=O)N[C@@H](CC(C)C)C(=O)N[C@@H](CC(C)C)C(=O)N[C@H](C=O)CCCNC(=N)N` [LEUPEPTIN], on Cathepsin B [1], affinity was put at a Ki of 5 nM. Regarding `O=S(=O)(c1ccccc1)C1OC1c1ccc(F)cc1` (configuration not stated), at Cathepsin B [2], the inhibition result is “inactive”. Regarding `O=S(=O)(c1cc(Cl)cc(Cl)c1)C1CO1` (configuration not stated), the inhibition against Cathepsin B [2] was determined as 50%. On the same count and under the same terms, for `Cc1cccc(S(=O)(=O)C2CO2)c1` (configuration not stated) the value was 40%; for `O=S(=O)(c1ccc2ccccc2c1)C1CO1` (configuration not stated), 18%; for `CCCC1OC1S(=O)(=O)c1ccccc1` (configuration not stated), “inactive”. At Cathepsin B [2], `COc1ccc(OC)c(S(=O)(=O)C2CO2)c1` (configuration not stated) had an inhibition of 25%.
